We go through one compound from ChEMBL document CHEMBL4190216, “Asymmetric 1,5-diarylpenta-1,4-dien-3-ones: Antiproliferative activity in prostate epithelial cell models and pharmacokinetic studies” (Eur J Med Chem, 2017).

Data set [1] is described as follows: Drug metabolism in human liver microsomes assessed as (1E,4E)-1-(1-sec-butyl-4-hydroxy-1H-imidazol-2-yl)-5-(2-methyl-4-(trifluoromethyl)thiazol-5-yl)penta-1,4-dien-3-one formation at 10 mM after 60 mins by UHPLC analysis. The class given is ADME, microsome. The method in brief: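 Pooled human liver microsomes in potassium phosphate buffer (pH 7.4) with NADPH solutions A and B were preincubated for 5 min at 37 °C. Compound was then added from a 10 mM stock (3 μL into 300 μL total) and incubated 60 min at 37 °C. Reactions were quenched with an equal volume of methanol and centrifuged (10,000 × g, 4 min, 4 °C). Supernatant went to UHPLC–high-resolution MS for metabolite identification.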
(In general: Microsomes from liver hold many membrane-bound enzymes, among them those of drug oxidation.)

Data set [2] deals with PC-3. The experiment in a line: Potency index, ratio of curcumin IC50 to test compound IC50 for human PC3 cells. The class given is functional.
The subject of data set [3] is PC-3. As to the kind of experiment: Cell cycle arrest in human PC3 cells assessed as accumulation at G0/G1 phase at 5 uM after 16 hrs by propidium iodide staining-based flow cytometric method (reference value: 51 to 52%). The class given is functional. In general terms: A flow cytometer gives signals particle by particle.
The subject of data set [4] is PC-3. As to the kind of experiment: Induction of apoptosis in human PC3 cells assessed as viable cells at 20 uM after 16 hrs by F2N12S/CYTOX AADvanced double staining-based flow cytometric method (reference value: 95%). The class given is functional. Particulars: PC-3, 16 h, read-out: Activity.
Another data set has as its system DU-145. As to the kind of experiment: Potency index, ratio of curcumin IC50 to test compound IC50 for human DU145 cells. The class given is functional.
The subject of data set [5] is PC-3. As to the kind of experiment: Induction of apoptosis in human PC3 cells assessed as late apoptotic/necrotic cells at 15 uM after 16 hrs by F2N12S/CYTOX AADvanced double staining-based flow cytometric method (reference value: 3%). The class given is functional.
Data set [6] is described as follows: Plasma concentration in Sprague-Dawley rat at 10 mg/kg administered via oral gavage measured at 3 hrs by HPLC-MS/MS analysis. The class given is ADME, organism-based.
Data set [7] has as its system PC-3. As to the kind of experiment: Induction of apoptosis in human PC3 cells assessed as viable cells at 10 uM after 16 hrs by F2N12S/CYTOX AADvanced double staining-based flow cytometric method (reference value: 95%). The class given is functional. The following applies: PC-3, 16 h, read-out: Activity.
Data set [8] relates to PC-3. As to the kind of experiment: Cell cycle arrest in human PC3 cells assessed as accumulation at G2 phase at 5 uM after 24 hrs by propidium iodide staining-based flow cytometric method (reference value: 24%). The class given is functional.
A further data set concerns PWR-1E. As to the kind of experiment: Antiproliferative activity against human PWR-1E cells expressing androgen receptor and PSA assessed as decrease in cell viability after 3 days by WST assay. Particulars: 72 h. The class given is functional, cell-based. The method in brief:
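Non-malignant prostate epithelial PWR-1E (adenovirus 12/SV40-immortalized) was seeded at 5,000 per well. Cells were exposed for 3 days at 37 °C in a CO2 incubator to at least five concentrations, with DMSO as vehicle control. WST-1 reagent was then added for 3 h at 37 °C and absorbance read at 430 nm. IC50 came from linear inhibition, as the mean of triplicate determinations.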

Data set [9] relates to PC-3. The experiment in a line: Induction of apoptosis in human PC3 cells assessed as viable cells at 5 uM after 16 hrs by F2N12S/CYTOX AADvanced double staining-based flow cytometric method (reference value: 95%). The class given is functional. Particulars: PC-3, 16 h, read-out: Activity.
Data set [10] can be described thus: AUC in Sprague-Dawley rat at 10 mg/kg administered via oral gavage by HPLC-MS/MS analysis. The class given is ADME, organism-based. The following applies: in vivo.
Another data set has as its system Rattus norvegicus. The experiment in a line: Acute toxicity in Sprague-Dawley rat at 10 mg/kg administered via oral gavage. The class given is organism-based. Particulars: in vivo. An outline of the steps: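 Male Sprague-Dawley rats (250–300 g, n = 4) each received a single 10 mg/kg oral gavage dose. The vehicle was 5% DMSO, 40% polyethylene glycol 400 and 55% saline. Blood was drawn from the lateral tail vein at 1, 3, 6 and 24 h for plasma drug levels. Toxicity was scored as observed deaths after dosing.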

As usually defined, the IC50 is the midpoint of a concentration-inhibition curve. One may read the AUC as concentration integrated over time. A low value points to low exposure. In the case of `CCC(C)n1ccnc1/C=C/C(=O)/C=C/c1sc(C)nc1C(F)(F)F` (stereo not drawn), the Drug metabolism result in [1] was “Metabolite_Detected”. For the same compound, the “Ratio IC50” value with PC-3 [2] is recorded as 110; in the data set on DU-145 it was 75. Besides, the Activity with PC-3 [3] was 68%; in the data set with PC-3 [5], 33%; in the data set on PC-3 [8] it was 21%; in the data set with Rattus norvegicus, “Non-Toxic”. In addition, in the data set on PC-3 [4], the viability at 20 µM turned out to be 51%. This compound gave a concentration at 3 h in [6] of 672 ng/mL. Besides, the viability at 10 µM in the data set on PC-3 [7] came to 49%. Moreover, the IC50 in the data set with PWR-1E stood at 110 nM. In addition, the viability at 5 µM in the data set on PC-3 [9] was 50%. Besides, the AUC in data set [10] came to 24700 ng·h/mL.
